Test results published in ChEMBL document CHEMBL4011598, “Sulfonamides as Selective NaV1.7 Inhibitors: Optimizing Potency and Pharmacokinetics While Mitigating Metabolic Liabilities” (J Med Chem, 2017).
Values after ≈ are worked out from the molar mass of the structure shown. Active and inactive are the calls of the source. The rule behind the calls is not given here.

Legend:
Plasma [1] = test: Total plasma concentration in C57Bl/6 mouse at 30 mg/kg, po; assay type: ADME, organism-based; conditions: in vivo
Mus musculus [2] = test: Antipruriceptive activity in C57Bl/6 mouse assessed as reduction in number of histamine-induced scratching bouts at 30 to 300 mg/kg, po administered 4 hrs prior to histamine challenge measured over 15 mins; assay type: functional, organism-based
Rattus norvegicus = test: Unbound clearance in rat at 0.5 mg/kg, iv; assay type: ADME, organism-based; conditions: in vivo
Method in brief: (§1)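 Male rats given a single 0.5 mg/kg iv dose in DMSO. Unbound clearance (CLu) is total clearance divided by fu, the unbound fraction in plasma.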

[3] = target: Sodium channel protein type 5 subunit alpha (Homo sapiens, UniProt Q14524); test: Inhibition of human Nav1.5 expressed in HEK293 cells assessed as reduction in peak inward current by ionworks quattro electrophysiology assay; assay type: cell-based
[4] = target: Sodium channel protein type 1 subunit alpha (Homo sapiens, UniProt P35498); test: Inhibition of human Nav1.1 expressed in HEK293 cells assessed as reduction in peak inward current by ionworks quattro electrophysiology assay; assay type: cell-based
[5] = target: Sodium channel protein type 4 subunit alpha (Homo sapiens, UniProt P35499); test: Inhibition of human Nav1.4 expressed in HEK293 cells assessed as reduction in peak inward current by ionworks quattro electrophysiology assay; assay type: cell-based
Sequence of Sodium channel protein type 4 subunit alpha (P35499 whole entry): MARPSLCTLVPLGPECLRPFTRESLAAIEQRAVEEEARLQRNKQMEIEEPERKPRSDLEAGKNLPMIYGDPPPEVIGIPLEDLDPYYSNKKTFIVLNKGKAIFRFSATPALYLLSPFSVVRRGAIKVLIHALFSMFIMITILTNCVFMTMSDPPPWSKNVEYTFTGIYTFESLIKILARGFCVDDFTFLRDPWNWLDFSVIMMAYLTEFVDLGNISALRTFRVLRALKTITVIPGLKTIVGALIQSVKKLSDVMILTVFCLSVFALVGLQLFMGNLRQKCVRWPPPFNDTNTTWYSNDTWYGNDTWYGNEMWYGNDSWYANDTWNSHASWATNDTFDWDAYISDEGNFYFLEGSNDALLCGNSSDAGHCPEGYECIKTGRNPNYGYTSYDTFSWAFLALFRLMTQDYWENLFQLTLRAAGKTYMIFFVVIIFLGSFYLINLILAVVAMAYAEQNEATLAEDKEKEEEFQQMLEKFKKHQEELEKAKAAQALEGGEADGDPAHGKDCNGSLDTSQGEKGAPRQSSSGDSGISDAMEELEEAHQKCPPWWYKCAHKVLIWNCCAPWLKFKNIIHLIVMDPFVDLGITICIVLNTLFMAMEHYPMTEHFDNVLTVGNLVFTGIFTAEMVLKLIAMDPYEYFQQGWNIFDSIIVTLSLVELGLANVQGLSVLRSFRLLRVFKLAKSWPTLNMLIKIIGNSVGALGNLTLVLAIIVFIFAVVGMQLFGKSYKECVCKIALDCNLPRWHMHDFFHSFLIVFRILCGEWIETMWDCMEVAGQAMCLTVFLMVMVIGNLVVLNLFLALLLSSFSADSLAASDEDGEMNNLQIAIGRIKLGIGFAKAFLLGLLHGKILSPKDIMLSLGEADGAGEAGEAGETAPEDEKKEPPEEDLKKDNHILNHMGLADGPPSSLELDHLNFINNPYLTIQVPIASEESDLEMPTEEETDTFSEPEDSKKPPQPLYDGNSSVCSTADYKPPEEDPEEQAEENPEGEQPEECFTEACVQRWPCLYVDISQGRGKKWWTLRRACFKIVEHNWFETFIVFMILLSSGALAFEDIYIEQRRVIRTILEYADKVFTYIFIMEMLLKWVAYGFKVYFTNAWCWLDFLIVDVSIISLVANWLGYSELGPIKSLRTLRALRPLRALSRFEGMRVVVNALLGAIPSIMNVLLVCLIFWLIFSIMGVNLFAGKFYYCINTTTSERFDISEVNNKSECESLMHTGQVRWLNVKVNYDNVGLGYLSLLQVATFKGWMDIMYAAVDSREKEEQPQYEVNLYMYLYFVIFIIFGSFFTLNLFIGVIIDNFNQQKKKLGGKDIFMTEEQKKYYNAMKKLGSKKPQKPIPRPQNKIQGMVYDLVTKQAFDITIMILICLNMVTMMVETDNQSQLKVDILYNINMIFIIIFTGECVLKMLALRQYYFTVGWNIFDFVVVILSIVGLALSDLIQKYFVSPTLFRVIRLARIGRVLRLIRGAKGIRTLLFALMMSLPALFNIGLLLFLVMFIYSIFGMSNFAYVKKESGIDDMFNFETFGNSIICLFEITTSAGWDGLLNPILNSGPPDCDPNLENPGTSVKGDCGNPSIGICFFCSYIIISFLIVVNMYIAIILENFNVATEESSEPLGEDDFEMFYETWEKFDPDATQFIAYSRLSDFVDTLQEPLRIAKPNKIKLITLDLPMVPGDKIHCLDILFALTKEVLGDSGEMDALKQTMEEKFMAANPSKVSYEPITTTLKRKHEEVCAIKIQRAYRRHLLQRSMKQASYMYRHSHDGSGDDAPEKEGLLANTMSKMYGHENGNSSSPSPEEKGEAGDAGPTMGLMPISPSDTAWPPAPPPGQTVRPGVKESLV

[6] = Intrinsic clearance in rat liver microsomes at 1 uM after 1 to 40 mins in presence of NADPH by LC-MS/MS analysis; assay type: ADME, microsome; conditions: read-out: CLH
PXR (NR1I2) = target: T1, PXR (NR1I2) (Homo sapiens, UniProt O75469); test: Activation of human PXR at 10 uM in presence of rifampicin; assay type: ADME; conditions: read-out: Activity
T1 sequence (O75469 whole entry): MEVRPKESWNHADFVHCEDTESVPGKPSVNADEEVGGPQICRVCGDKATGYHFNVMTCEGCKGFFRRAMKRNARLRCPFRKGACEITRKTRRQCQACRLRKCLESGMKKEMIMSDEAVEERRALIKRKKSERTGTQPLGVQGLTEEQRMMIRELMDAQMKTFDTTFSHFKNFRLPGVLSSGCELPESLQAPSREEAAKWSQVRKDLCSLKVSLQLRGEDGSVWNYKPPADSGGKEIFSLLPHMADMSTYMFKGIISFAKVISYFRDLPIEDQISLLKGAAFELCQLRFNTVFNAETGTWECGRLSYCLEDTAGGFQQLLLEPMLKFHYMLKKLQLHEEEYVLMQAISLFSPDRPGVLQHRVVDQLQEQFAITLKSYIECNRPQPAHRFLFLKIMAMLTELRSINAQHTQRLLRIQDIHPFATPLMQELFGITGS

[7] = Total clearance in dog at 0.25 mg/kg, iv; assay type: ADME, organism-based, Canis lupus familiaris; conditions: in vivo
Method in brief: (§2)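 Male dogs received a single 0.25 mg/kg iv dose in DMSO. Unbound clearance (CLu) is total clearance divided by fu, the unbound fraction in plasma.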

[8] = Volume of distribution at steady state in rat at 0.5 mg/kg, iv; assay type: ADME, organism-based; conditions: in vivo, read-out: Vdss; method in brief: as §1
[9] = Half life in rat at 0.5 mg/kg, iv; assay type: ADME, organism-based; conditions: in vivo; method in brief: as §1
[10] = Half life in dog at 0.25 mg/kg, iv; assay type: ADME, organism-based, Canis lupus familiaris; conditions: in vivo; method in brief: as §2
[11] = AUC in rat at 10 mg/kg, po; assay type: ADME, organism-based; conditions: in vivo
[12] = AUC in dog at 2 mg/kg, po; assay type: ADME, organism-based, Canis lupus familiaris; conditions: in vivo
[13] = Oral bioavailability in dog at 2 mg/kg; assay type: ADME, organism-based, Canis lupus familiaris; conditions: in vivo
[14] = Unbound fraction in rat plasma at 5 uM by LC-MS/MS method; assay type: ADME, cell-free
[15] = Unbound fraction in dog plasma at 5 uM by LC-MS/MS method; assay type: ADME, cell-free, Canis lupus familiaris
[16] = Aqueous solubility of the compound in PBS after 48 hrs by shake flask method; assay type: physicochemical
Mus musculus [17] = test: Toxicity in naive C57Bl/6 mouse assessed as effect on basic locomotor movement at 30 to 300 mg/kg, po measured after 4 hrs for 60 mins by open field test; assay type: organism-based; conditions: in vivo
[18] = Tmax in dog at 2 mg/kg, po; assay type: ADME, organism-based, Canis lupus familiaris; conditions: in vivo
Cytochrome P450 3A4 [19] = target: T2, Cytochrome P450 3A4 (Homo sapiens, UniProt P08684); test: Inhibition of CYP3A4 (unknown origin); assay type: ADME
T2 sequence (P08684 whole entry): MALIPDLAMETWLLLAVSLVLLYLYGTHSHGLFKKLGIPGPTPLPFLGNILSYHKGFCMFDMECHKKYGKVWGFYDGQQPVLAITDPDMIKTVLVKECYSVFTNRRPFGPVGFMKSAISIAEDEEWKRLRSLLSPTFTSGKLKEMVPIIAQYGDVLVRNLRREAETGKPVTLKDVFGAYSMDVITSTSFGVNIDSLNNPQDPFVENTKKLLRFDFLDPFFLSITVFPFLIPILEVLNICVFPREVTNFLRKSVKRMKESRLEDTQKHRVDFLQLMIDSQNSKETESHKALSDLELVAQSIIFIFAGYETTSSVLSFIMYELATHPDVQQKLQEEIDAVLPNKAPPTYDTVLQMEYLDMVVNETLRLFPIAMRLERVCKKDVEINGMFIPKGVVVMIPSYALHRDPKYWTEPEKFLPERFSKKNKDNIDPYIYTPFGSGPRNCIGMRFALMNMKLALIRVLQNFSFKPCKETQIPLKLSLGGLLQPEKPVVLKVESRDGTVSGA

Cytochrome P450 2D6 = Cytochrome P450 2D6 (Homo sapiens, UniProt P10635); test: Inhibition of CYP2D6 (unknown origin); assay type: ADME
Cytochrome P450 2C9 = Cytochrome P450 2C9 (Homo sapiens, UniProt P11712); test: Inhibition of CYP2C9 (unknown origin); assay type: ADME
Sequence of Cytochrome P450 2C9 (P11712 whole entry): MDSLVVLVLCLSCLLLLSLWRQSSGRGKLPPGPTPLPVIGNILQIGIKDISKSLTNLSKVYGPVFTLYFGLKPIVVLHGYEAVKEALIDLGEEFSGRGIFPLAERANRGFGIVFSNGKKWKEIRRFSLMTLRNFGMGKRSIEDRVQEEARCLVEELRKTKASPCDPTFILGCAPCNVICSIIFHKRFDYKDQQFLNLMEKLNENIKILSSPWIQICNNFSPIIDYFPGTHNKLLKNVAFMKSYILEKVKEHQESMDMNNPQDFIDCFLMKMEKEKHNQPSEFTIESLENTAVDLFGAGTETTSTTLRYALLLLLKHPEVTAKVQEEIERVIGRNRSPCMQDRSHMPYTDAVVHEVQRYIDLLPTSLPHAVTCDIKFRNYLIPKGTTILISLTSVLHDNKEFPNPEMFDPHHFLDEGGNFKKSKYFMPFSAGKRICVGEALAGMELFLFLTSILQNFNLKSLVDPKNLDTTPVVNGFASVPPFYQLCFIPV

Plasma [20] = test: Total plasma concentration in C57Bl/6 mouse at 100 mg/kg, po; assay type: ADME, organism-based; conditions: in vivo
Plasma [21] = test: Total plasma concentration in C57Bl/6 mouse at 300 mg/kg, po; assay type: ADME, organism-based; conditions: in vivo
Plasma [22] = test: Unbound plasma concentration in C57Bl/6 mouse at 30 mg/kg, po; assay type: ADME, organism-based; conditions: in vivo
Plasma [23] = test: Unbound plasma concentration in C57Bl/6 mouse at 100 mg/kg, po; assay type: ADME, organism-based; conditions: in vivo
Plasma [24] = test: Unbound plasma concentration in C57Bl/6 mouse at 300 mg/kg, po; assay type: ADME, organism-based; conditions: in vivo
[25] = target: Sodium channel protein type 9 subunit alpha (Homo sapiens, UniProt Q15858); test: Inhibition of human Nav1.7 expressed in HEK293 cells incubated for 3 to 5 mins at -125 mV holding potential by electrophysiology assay; assay type: cell-based
[26] = target: Sodium channel protein type 9 subunit alpha (Mus musculus, UniProt Q62205); test: Inhibition of mouse Nav1.7 expressed in HEK293 cells incubated for 3 to 5 mins at -125 mV holding potential by electrophysiology assay; assay type: cell-based
Sequence of Sodium channel protein type 9 subunit alpha (Mus musculus, UniProt Q62205) (Q62205 whole entry): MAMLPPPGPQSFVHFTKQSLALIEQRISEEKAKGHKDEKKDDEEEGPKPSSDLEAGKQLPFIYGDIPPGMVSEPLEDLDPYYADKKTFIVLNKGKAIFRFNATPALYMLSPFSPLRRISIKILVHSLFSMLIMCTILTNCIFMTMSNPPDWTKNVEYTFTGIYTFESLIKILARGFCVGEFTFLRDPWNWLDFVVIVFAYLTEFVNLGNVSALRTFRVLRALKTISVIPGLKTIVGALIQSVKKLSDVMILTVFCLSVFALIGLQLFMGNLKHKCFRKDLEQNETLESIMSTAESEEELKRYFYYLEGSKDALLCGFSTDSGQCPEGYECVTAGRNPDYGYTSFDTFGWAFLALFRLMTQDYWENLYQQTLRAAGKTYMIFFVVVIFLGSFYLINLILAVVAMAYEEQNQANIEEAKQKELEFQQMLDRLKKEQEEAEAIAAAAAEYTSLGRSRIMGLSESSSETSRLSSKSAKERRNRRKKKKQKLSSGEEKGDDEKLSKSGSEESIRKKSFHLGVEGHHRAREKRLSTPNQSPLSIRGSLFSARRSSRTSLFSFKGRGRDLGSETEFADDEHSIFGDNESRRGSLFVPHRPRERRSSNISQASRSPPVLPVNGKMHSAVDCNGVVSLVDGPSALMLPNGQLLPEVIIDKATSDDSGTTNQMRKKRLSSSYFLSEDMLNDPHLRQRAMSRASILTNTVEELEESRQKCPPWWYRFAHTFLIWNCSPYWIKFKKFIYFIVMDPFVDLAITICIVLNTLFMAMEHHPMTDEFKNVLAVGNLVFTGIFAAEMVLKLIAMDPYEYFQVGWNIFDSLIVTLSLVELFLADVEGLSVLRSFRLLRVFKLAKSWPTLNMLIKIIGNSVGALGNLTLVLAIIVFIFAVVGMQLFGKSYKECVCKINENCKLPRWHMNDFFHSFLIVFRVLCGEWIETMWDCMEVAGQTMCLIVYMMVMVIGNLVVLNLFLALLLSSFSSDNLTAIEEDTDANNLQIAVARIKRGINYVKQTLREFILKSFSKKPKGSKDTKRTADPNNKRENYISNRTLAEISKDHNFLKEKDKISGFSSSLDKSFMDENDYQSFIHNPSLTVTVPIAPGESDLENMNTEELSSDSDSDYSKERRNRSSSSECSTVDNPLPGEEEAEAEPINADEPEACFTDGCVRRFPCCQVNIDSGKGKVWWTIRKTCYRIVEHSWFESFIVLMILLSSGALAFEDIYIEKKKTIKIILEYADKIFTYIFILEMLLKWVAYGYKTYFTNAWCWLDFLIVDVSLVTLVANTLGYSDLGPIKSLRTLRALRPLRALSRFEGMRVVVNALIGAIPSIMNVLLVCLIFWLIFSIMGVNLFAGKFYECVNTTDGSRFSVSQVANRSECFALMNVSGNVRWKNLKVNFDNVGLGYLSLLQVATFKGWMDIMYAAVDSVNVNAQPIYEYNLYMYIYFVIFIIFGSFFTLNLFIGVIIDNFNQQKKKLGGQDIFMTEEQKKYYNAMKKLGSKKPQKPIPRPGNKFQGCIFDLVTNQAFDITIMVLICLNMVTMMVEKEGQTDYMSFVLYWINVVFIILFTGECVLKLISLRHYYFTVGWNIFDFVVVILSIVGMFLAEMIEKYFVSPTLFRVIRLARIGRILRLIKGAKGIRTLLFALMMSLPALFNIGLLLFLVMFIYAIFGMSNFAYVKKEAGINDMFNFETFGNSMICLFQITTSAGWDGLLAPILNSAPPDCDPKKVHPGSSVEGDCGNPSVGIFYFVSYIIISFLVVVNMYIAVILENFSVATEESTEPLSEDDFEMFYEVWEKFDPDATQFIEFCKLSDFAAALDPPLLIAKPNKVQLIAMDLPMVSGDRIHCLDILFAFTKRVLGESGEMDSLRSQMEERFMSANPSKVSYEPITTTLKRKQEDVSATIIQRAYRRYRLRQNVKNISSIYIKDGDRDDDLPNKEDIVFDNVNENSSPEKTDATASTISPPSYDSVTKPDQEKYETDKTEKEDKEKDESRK

[27] = Unbound fraction in mouse plasma at 5 uM by LC-MS/MS method; assay type: ADME, cell-free
[28] = Ratio of unbound plasma concentration in C57Bl/6 mouse at 300 mg/kg, po to IC50 for human Nav1.7 at -125 mV holding potential
Cytochrome P450 3A4 [29] = target: T2, Cytochrome P450 3A4; test: Induction of CYP3A4 in human hepatocytes at 10 uM relative to rifampicin

SMILES: COc1cc(-c2cccc(C(F)(F)F)c2)c(F)cc1-c1nccc2cc(S(=O)(=O)Nc3ccon3)ccc12
- concentration (Plasma [1]): 21.2 µM
- Activity (Mus musculus [2]): Active
- CL free (Rattus norvegicus): 433 mL/min/kg
- IC50 [3]: 12 µM
- IC50 [4]: 17 µM
- IC50 [5]: 12 µM
- microsomal CLint at 1 µM [6]: < 14 µL/min/mg
- activity at 10 µM (PXR (NR1I2)): 1%
- clearance [7]: 0.383 mL/min/kg
- Vd [8]: 2.1 L/kg
- half-life [9]: 6.2 h
- half-life [10]: 20 h
- AUC [11]: 44.2 µM·h
- AUC [12]: 101 µM·h
- bioavailability [13]: 63%
- fraction unbound at 5 µM [14]: 0.0087
- fraction unbound at 5 µM [15]: 0.0066
- solubility thermodynamic at 48 h [16]: 432 µM (≈ 235 µg/mL)
- Activity (Mus musculus [17]): Non-Toxic
- Tmax [18]: 2 h
- IC50 (Cytochrome P450 3A4 [19]): > 15 µM
- IC50 (Cytochrome P450 2D6): > 15 µM
- IC50 (Cytochrome P450 2C9): 0.43 µM
- concentration (Plasma [20]): 106 µM
- concentration (Plasma [21]): 137 µM
- Cp(f) (Plasma [22]): 0.246 µM
- Cp(f) (Plasma [23]): 1.23 µM
- Cp(f) (Plasma [24]): 1.59 µM
- IC50 [25]: 0.036 µM
- IC50 [26]: 0.036 µM
- fraction unbound at 5 µM [27]: 0.0116
- Ratio [28]: 45
- Activity (Cytochrome P450 3A4 [29]): 7%
